Results on 26 compounds are retold here after ChEMBL document CHEMBL1152432, “2-Arylamino-4-amino-5-aroylthiazoles. "One-pot" synthesis and biological evaluation of a new class of inhibitors of tubulin polymerization” (J Med Chem, 2009).

The term IC50 denotes the concentration at which inhibition is half-maximal. The low end stands for higher potency, the high end for lower potency. Broadly, the inhibition is the change of the read-out against control, counted positive when it falls.

The structures appear in SMILES notation.

Assay [1] concerns L1210. The assay is described as follows: Antiproliferative activity against mouse L1210 cells after 2 days by coulter counter method. It counts as functional, cell-based. The following applies: L1210, 48 h. Put shortly:
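Cells seeded at 300,000-500,000 cells/mL, mixed 1:1 with compound dilutions and incubated 2 days at 37 °C. Cell number counted by Coulter counter. IC50 is the concentration giving 50% inhibition of proliferation, taken from dose-response curves. Mean ± SE of at least three independent experiments.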

The subject of assay [2] is FM3A. The assay is described as follows: Antiproliferative activity against mouse FM3A cells after 2 days by coulter counter method. It counts as functional, cell-based. Conditions: 48 h. The method in brief: (§1)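 Cells seeded at 300,000-500,000 cells/mL, mixed 1:1 with compound dilutions and incubated 2 days at 37 °C. Cell number counted by Coulter counter. Mean ± SE of at least three independent experiments.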

Assay [3] relates to MOLT-4. As to the kind of experiment: Antiproliferative activity against human MOLT4 cells after 2 days by coulter counter method. It counts as functional, cell-based. Conditions: MOLT-4, 48 h. The method in brief: as §1
Assay [4] relates to CCRF-CEM. The assay is described as follows: Antiproliferative activity against human CEM cells after 2 days by coulter counter method. It counts as functional, cell-based. The following applies: 48 h. The method in brief:
as §1

The subject of assay [5] is HeLa. The assay is described as follows: Antiproliferative activity against human HeLa cells after 2 days by coulter counter method. It counts as functional, cell-based. The following applies: 48 h. The method in brief: as §1
A short description of assay [6]: Inhibition of bovine brain tubulin polymerization by turbidimetry. Details: species or system Bos taurus. The method in brief: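 Purified bovine brain tubulin (10 μM) preincubated with varying compound concentrations in glutamate buffer at 30 °C, then chilled to 0 °C. GTP added, mixtures warmed to 30 °C in a recording spectrophotometer and assembly followed turbidimetrically.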

Assay [7] is filed under the species Bos taurus. As to the kind of experiment: Displacement of [3H]colchicine from bovine brain tubulin at 1 uM. The method in brief:
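Reaction mixtures held 1 μM bovine brain tubulin, 5 μM [3H]colchicine and 1 μM test compound. Inhibition of radiolabelled colchicine binding to tubulin was measured.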
On the technique in general: Displacement assays read how much labelled ligand stays bound in the presence of the test substance.

Assay [8] relates to HeLa. As to the kind of experiment: Cell cycle arrest in human HeLa cells assessed as accumulation at G1 phase at 30 nM after 24 hrs uisng propidium iodide staining by flow cytometry. It counts as functional. The method in brief:
(§2)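 Exponentially growing HeLa cells (5×10^5) treated 24 h. Floating and trypsinized cells pooled, fixed in ice-cold 70% ethanol, lysed with RNaseA buffer and stained with propidium iodide. DNA histograms acquired by flow cytometry. Percentages of G1, S and G2/M phases calculated on living cells, with the sub-G1 peak also scored.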
On the technique in general: Flow cytometry measures light scatter and fluorescence of single cells or particles in a stream.

The subject of assay [9] is HeLa. The assay is described as follows: Cell cycle arrest in human HeLa cells assessed as accumulation at S phase at 30 nM after 24 hrs uisng propidium iodide staining by flow cytometry. It counts as functional. The method in brief: as §2
Assay [10] deals with HeLa. The assay is described as follows: Cell cycle arrest in human HeLa cells assessed as accumulation at G2/M phase at 30 nM after 24 hrs uisng propidium iodide staining by flow cytometry. It counts as functional. Put shortly: as §2
In assay [11] the test system is HeLa. The assay is described as follows: Cell cycle arrest in human HeLa cells assessed as accumulation at subG1 phase at 30 nM after 24 hrs uisng propidium iodide staining by flow cytometry. It counts as functional. Put shortly: as §2
The test system of assay [12] is HeLa. The assay is described as follows: Induction of apoptosis in human HeLa cells assessed as appearance of hypodiploid cells after 24 hrs using propidium iodide staining by flow cytometry. It counts as functional, cell-based. The method in brief:
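HeLa cells (5×10^5, exponential growth) exposed to a range of concentrations for 24 h, then ethanol-fixed (70%, ice-cold), RNaseA-treated and propidium iodide-stained for flow cytometry. Apoptotic fraction taken as the cells forming a sub-G1 peak.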

As to `Cc1ccc(Nc2nc(-n3ccnc3C)cs2)cc1`, the IC50 in assay [1] stood at 1800 nM; in assay [2], 1200 nM; in [3], 510 nM; in [4], 1500 nM; in [5], 530 nM; in assay [6], 4000 nM. In addition, the inhibition in [7] is 58%.

On to `COc1ccc(C(=O)c2sc(Nc3ccc(Cl)cc3)nc2N)cc1`, for which the IC50 in [1], in [2], in assay [3], in [4] and in assay [5] was more than 10000 nM in each case.

On to `COc1ccc(Nc2nc(N)c(C(=O)c3ccc(Cl)cc3)s2)cc1`, for which the IC50 in assay [1] is 84 nM; in assay [2] it was 59 nM; in assay [3], 13 nM; in [4] it was 19 nM; in assay [5] it was 83 nM; in assay [6], 1100 nM. Moreover, in assay [7], the inhibition stood at 89%. Further, the Activity in assay [8] was 17.1%; in assay [9], 18.9%; in assay [10], 64%; in assay [11], 23.3%; in assay [12], “Dose-dependent effect”.

Turning to `COc1ccc(Nc2nc(N)c(C(=O)c3ccc(OC)c(OC)c3)s2)cc1`, the IC50 stood at 38 nM in assay [1]; 71 nM in assay [2]; 37 nM in [3]; 10 nM in assay [4]; 52 nM in [5]; 2800 nM in [6]. In addition, the inhibition in [7] was determined as 63%. Besides, the Activity was 35.7% in assay [8]; 15.5% in assay [9]; 48.8% in [10]; 17.8% in assay [11]; “Dose-dependent effect” in assay [12].

As to `COc1ccc(Nc2nc(N)c(C(=O)c3cc(OC)c(OC)c(OC)c3)s2)cc1`, the IC50 was 1500 nM in assay [1]; 2200 nM in [2]; 480 nM in [3]; 1100 nM in assay [4]; 560 nM in [5].

Consider `COc1ccc(Nc2nc(N)c(C(=O)c3ccc(Br)cc3)s2)cc1`, for which the IC50 worked out at 110 nM in assay [1]; 100 nM in assay [2]; 16 nM in assay [3]; 39 nM in assay [4]; 79 nM in [5].

`COc1cc(C(=O)c2sc(Nc3ccc(C)cc3)nc2N)cc(OC)c1OC`: the IC50 is 31 nM in [1]; 15 nM in [2]; 21 nM in assay [3]; 41 nM in assay [4]; 86 nM in assay [5]; 720 nM in [6]. Further, in assay [7], the inhibition was 87%. Besides, the Activity in [8] is 32.1%; in assay [9], 17.4%; in [10] it was 50.5%; in [11], 18.9%; in assay [12], “Dose-dependent effect”.

With `COc1ccc(Nc2nc(N)c(C(=O)c3ccccc3OC)s2)cc1`, the IC50 stood at 31 nM in [1]; 52 nM in assay [2]; 18 nM in assay [3]; 17 nM in assay [4]; 17 nM in assay [5]; 1400 nM in [6]. Moreover, the inhibition in assay [7] was determined as 77%. For the same compound, the Activity in assay [8] was 38.5%; in assay [9], 20.4%; in assay [10] it was 40.1%; in assay [11] it was 28.6%; in [12], “Dose-dependent effect”.

`Cc1ccc(Nc2nc(N)c(C(=O)c3ccccc3)s2)cc1`: the IC50 in assay [1] stood at 2800 nM; in assay [2] it was 1500 nM; in assay [3], 210 nM; in [4], 370 nM; in assay [5], 900 nM.

`Nc1nc(Nc2ccccc2)sc1C(=O)c1ccccc1`: the IC50 in [1] came to 8100 nM; in assay [2], 8200 nM; in assay [3], 7300 nM; in assay [4] it was 3900 nM; in assay [5] it was 6100 nM. This compound also returned an inhibition in assay [7] of 35%.

Turning to `COc1ccc(C(=O)c2sc(Nc3ccccc3)nc2N)cc1OC`, the IC50 in assay [1] is more than 10000 nM; in assay [2], more than 10000 nM; in assay [3] it was 5500 nM; in assay [4], 6900 nM; in assay [5], 6000 nM.

`COc1ccc(C(=O)c2sc(Nc3ccc(F)cc3)nc2N)cc1`: the IC50 in assay [1], in assay [2], in assay [3], in assay [4] and in [5] was more than 10000 nM in each case.

As for `Nc1nc(Nc2ccc(F)cc2)sc1C(=O)c1ccccc1`, the IC50 in assay [1], in assay [2], in assay [3], in [4] and in [5] was more than 10000 nM throughout.

Turning to `COc1cc(C(=O)c2sc(Nc3ccc(Cl)cc3)nc2N)cc(OC)c1OC`, the IC50 amounted to 420 nM in [1]; 420 nM in [2]; 110 nM in assay [3]; 190 nM in assay [4]; 180 nM in assay [5].

On to `COc1ccc(C(=O)c2sc(Nc3ccccc3)nc2N)cc1`, for which the IC50 in assay [1] is more than 10000 nM; in [2], more than 10000 nM; in [3], 6900 nM; in assay [4], 9100 nM; in assay [5], more than 10000 nM.

For the compound `COc1ccc(/C=C\c2cc(OC)c(OC)c(OC)c2)cc1O` [COMBRETASTATIN A4], the IC50 in [6] amounted to 1400 nM.

Regarding `COc1ccc(Nc2nc(N)c(C(=O)c3ccc([N+](=O)[O-])cc3)s2)cc1`, the IC50 is 280 nM in [1]; 310 nM in assay [2]; 29 nM in assay [3]; 31 nM in assay [4]; 350 nM in [5].

`COc1cc(C(=O)c2sc(Nc3ccc(F)cc3)nc2N)cc(OC)c1OC`: the IC50 in assay [1] was 900 nM; in [2], 58 nM; in assay [3], 280 nM; in [4], 400 nM; in assay [5], 440 nM.

For the compound `COc1cccc(Nc2nc(N)c(C(=O)c3ccccc3)s2)c1`, the IC50 was determined as 8200 nM in [1]; 5000 nM in assay [2]; 1500 nM in assay [3]; 2900 nM in assay [4]; 3200 nM in [5]; 3600 nM in [6]. This compound also came in with an inhibition in assay [7] of 43%.

With `COc1ccc(Nc2nc(N)c(C(=O)c3cccc(OC)c3)s2)cc1`, the IC50 in assay [1] worked out at 35 nM; in [2], 50 nM; in assay [3], 4 nM; in assay [4], 9.9 nM; in assay [5] it was 37 nM; in assay [6] it was 1400 nM. In assay [7], this compound gave an inhibition of 84%. Moreover, the Activity in assay [8] turned out to be 40%; in assay [9], 20.8%; in assay [10], 39.2%; in assay [11] it was 9.6%.

As to `COc1cccc(C(=O)c2sc(Nc3ccccc3)nc2N)c1`, the IC50 in [1] stood at 7600 nM; in assay [2], 6200 nM; in assay [3], 1300 nM; in assay [4], 2300 nM; in [5], 1700 nM.

With `COc1ccccc1C(=O)c1sc(Nc2ccccc2)nc1N`, the IC50 was found to be 1100 nM in assay [1]; 1100 nM in assay [2]; 1300 nM in assay [3]; 730 nM in assay [4]; 1200 nM in [5].

`COc1cccc(Nc2nc(N)c(C(=O)c3cc(OC)c(OC)c(OC)c3)s2)c1`: the IC50 in assay [1] worked out at 2100 nM; in assay [2], 2000 nM; in assay [3], 530 nM; in assay [4], 1300 nM; in [5], 1000 nM.

Take `COc1ccc(Nc2nc(N)c(C(=O)c3ccccc3)s2)cc1`: the IC50 in [1] is 850 nM; in assay [2], 730 nM; in [3], 230 nM; in assay [4] it was 300 nM; in assay [5], 230 nM.

In the case of `Nc1nc(Nc2ccc(Cl)cc2)sc1C(=O)c1ccccc1`, the IC50 in assay [1], in assay [2], in [3], in assay [4] and in assay [5] was more than 10000 nM each time.

On to `COc1ccc(/N=c2/[nH]c(N)c(C(=O)c3ccc(OC)cc3)s2)cc1`, for which the IC50 in assay [1] amounted to 470 nM; in assay [2], 630 nM; in [3], 320 nM; in assay [4] it was 1200 nM; in assay [5], 330 nM.
